For four compounds, Activity and IC50 results are on record in ChEMBL document CHEMBL1142057, “Inhibition of the G2 DNA damage checkpoint by oliveroline isolated from Duguetia odorata” (J Nat Prod, 2007).

For assay [1], the system named is MCF7. As to the kind of experiment: Inhibition of 6.5 Gy [60Co]-induced G2 DNA damage check point in MCF7 mp53 cells at 10 uM. The class given is functional, Homo sapiens. Details: scale not given: the % may be the effect or the level left. The procedure, abridged: (§1)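 MCF-7 mp53 cells seeded at 2 × 10^5 cells/dish, cultured 24 h, then given 6.5 Gy (60Co, 1.2 Gy/min). Sixteen hours later (90% in G2), compound added with 100 ng/mL nocodazole for 8 h. Cells fixed in 70% EtOH, stained with mitosis-specific antibody GF-7 and propidium iodide. 20 000 events per sample read by flow cytometry as % cells escaping G2 arrest. DMSO carrier control.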

Assay [2] has as its system MCF7. In words: Inhibition of 6.5 Gy [60Co]-induced G2 DNA damage check point in MCF7 mp53 cells at >10 uM. It counts as functional, cell-based. The following applies: Homo sapiens. In short, it runs like this:
as §1

Assay [3] addresses T1, Serine/threonine-protein kinase Chk1 (Homo sapiens) (UniProt O14757).
T1 sequence (whole entry): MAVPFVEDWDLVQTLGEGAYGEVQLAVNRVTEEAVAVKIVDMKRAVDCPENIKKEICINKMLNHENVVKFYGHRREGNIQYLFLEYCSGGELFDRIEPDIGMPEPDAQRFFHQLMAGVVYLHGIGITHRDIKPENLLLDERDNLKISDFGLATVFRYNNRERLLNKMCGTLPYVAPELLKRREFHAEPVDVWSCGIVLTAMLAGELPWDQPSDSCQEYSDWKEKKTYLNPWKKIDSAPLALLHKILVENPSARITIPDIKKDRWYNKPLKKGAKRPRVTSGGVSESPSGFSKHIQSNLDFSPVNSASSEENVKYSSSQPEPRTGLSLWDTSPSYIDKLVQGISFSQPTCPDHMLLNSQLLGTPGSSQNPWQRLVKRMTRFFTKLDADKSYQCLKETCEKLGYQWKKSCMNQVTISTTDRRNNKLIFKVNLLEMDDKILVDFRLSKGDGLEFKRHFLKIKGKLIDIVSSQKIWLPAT
In words: Inhibition of Chk1.

The subject of assay [4] is MCF7. As to the kind of experiment: Inhibition of 6.5 Gy [60Co]-induced G2 DNA damage check point in MCF7 mp53 cells. It counts as functional, cell-based. The following applies: Homo sapiens. The procedure, abridged: as §1
Assay [5] relates to MCF7. As to the kind of experiment: Inhibition of cell proliferation in MCF7 mp53 cells in absence of 6.5 Gy [60Co]-induced DNA damage. The class given is functional, cell-based. The following applies: Homo sapiens. In short, it runs like this:
(§2)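 MCF-7 mp53 cells seeded at 1000 cells/well and grown overnight. Compound applied over a concentration range for 24 h (DMSO ≤1% final), then irradiated with 0 or 6.5 Gy. Compound removed 24 h later and cells grown in fresh medium until untreated cells neared confluence (typically 4-6 days). Proliferation read by MTT, 2 h at 37 °C, SDS/DMF solubilisation, absorbance 570 nm. IC50 reported.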

Assay [6] has as its system MCF7. In words: Inhibition of 6.5 Gy [60Co]-induced G2 DNA damage check point in MCF7 mp53 cells at 50 uM. It counts as functional, Homo sapiens. Also on record: scale not given: the % may be the effect or the level left. The procedure, abridged: as §1
Assay [7] concerns MCF7. As to the kind of experiment: Inhibition of cell proliferation in MCF7 mp53 cells in presence of 6.5 Gy [60Co]-induced DNA damage. The class given is functional, cell-based. The following applies: Homo sapiens. The procedure, abridged: as §2

SMILES strings stand for the structures. Active and inactive are the calls of the source. No cut-off for these calls is given here.

Take `O=C1NC(=O)c2c1c1c3ccccc3[nH]c1n1cncc21` [ISOGRANULATIMIDE]: the Activity with MCF7 [1] was determined as 35%.

`CN1CCc2cc3c(c4c2[C@H]1[C@@H](O)c1ccccc1-4)OCO3` [OLIVEROLINE]: in the assay with MCF7 [2], the outcome was Active. Moreover, the result in assay [3] was inactive. For the same compound, the Activity entry is “Dose-dependent effect” in the assay on MCF7 [4] and 35% in the assay with MCF7 [6]. In addition, the IC50 was found to be 45 µM in the assay with MCF7 [5] and 20 µM in the assay on MCF7 [7].

As to `COc1cc2c(cc1O)CC[n+]1cc3cc(OC)c(OC)cc3cc1-2` [DEHYDRODISCRETINE], the result in the assay on MCF7 [2] and with MCF7 [4] was inactive. The IC50 in the assay with MCF7 [5] was determined as 25 µM; in the assay with MCF7 [7], 7 µM.

As to `COc1cc2c(cc1OC)-c1cc3cc(OC)c(OC)cc3c[n+]1CC2` [PSEUDOPALMATINE], the outcome in the assay on MCF7 [2] and in the assay on MCF7 [4] was inactive. Besides, the IC50 in the assay with MCF7 [5] turned out to be 250 µM; in the assay on MCF7 [7] it was 80 µM.
